Measurements collected from several papers.
Compare with care: the assays were run in different laboratories.
Target: STE20/SPS1-related proline-alanine-rich protein kinase (STK39, Homo sapiens, UniProt Q9UEW8)

SMILES | assay | conditions | endpoint | result
CCC(=O)N[C@@H]1CC[C@H](C(=O)N(C)c2ccc(-c3nc4ccccc4o3)cc2)C1 | cell-free assay, competition with immobilised ligand | 1 µM | remaining binding | 73%
COc1ccc(COc2ccc(Cc3cnc(N)nc3N)cc2OC)cc1 | cell-free assay | 0.5 µM | remaining signal | 87.6%
Cn1cncc1C1=CN(c2ncnc3[nH]cnc23)CCS1 | enzyme activity, inhibitor, radiometric | 2 µM | inhibition | 87.3%
CC(C)(C)c1nc(-c2cccc(NS(=O)(=O)c3c(F)cccc3F)c2F)c(-c2ccnc(N)n2)s1 | enzyme activity, inhibitor, radiometric | 1 µM | remaining activity | 81%
O=C(Nc1cnn(-c2csc(C(=O)NC3COC3)c2)c1)Nc1c(F)cccc1Cl | enzyme activity, inhibitor | 5 µM | remaining activity | 82.3%
Cn1cnc(Br)c1C1=CN(c2ncnc3[nH]cnc23)CCS1 | enzyme activity, inhibitor, radiometric | 2 µM | inhibition | 86.6%
O=C(Nc1cnn(-c2csc(C(=O)NC3COC3)c2)c1)Nc1ccccc1Cl | enzyme activity, inhibitor | 5 µM | remaining activity | 87.5%
O=C1NC(=O)c2cc(Nc3ccc(F)cc3)c(Nc3ccc(F)cc3)cc21 | cell-free assay | 0.5 µM | remaining signal | 89.2%
O=c1nc(-c2ccccn2)sc2ccccc12 | binding, competition with immobilised ligand | 1 µM | remaining binding | 100%
Cc1ccc(C(=O)Nc2ccc(CN3CCN(C)CC3)c(C(F)(F)F)c2)cc1C#Cc1cnc2cccnn12 | enzyme activity, inhibitor | 23.5 nM | remaining activity | 85%
N#CCCc1ccc2c(c1)-c1[nH]c3ccc([N+](=O)[O-])cc3c1CC(=O)N2 | cell-free assay | 0.5 µM | remaining signal | 96.4%
CS(=O)(=O)N1CCCC(NC(=O)[C@H](CCC2CCCCC2)NC(=O)c2ccc(CNc3ncnc4c3nnn4-c3ccccc3)cc2)C1 (stereo partly drawn) | cell-free assay, competition with immobilised ligand | 0.1 µM | remaining binding | 100%
